Experimental data from ChEMBL document CHEMBL1221219, “Selective blockade of 2-arachidonoylglycerol hydrolysis produces cannabinoid behavioral effects” (Nat Chem Biol, 2009).
The source made the active and inactive calls. The calls are words filed in the database; no cut-off is given here.

Columns and labels:
Mus musculus [1] = assay: Induction of hypomotility in C57B1/6J mouse at 16 mg/kg, ip; format: functional, organism-based; set-up: dose 16 mg/kg
Outline: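 Male C57Bl/6J mice, 6-8 weeks, 20-26 g, given 16 mg kg^-1 i.p. in 4:1 v/v PEG300:Tween80 at 4 μl g^-1; vehicle controls received PEG300:Tween80 alone. Cannabinoid effects were scored in the tetrad test.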

Mus musculus [2] = assay: Decrease in arachidonic acid levels in C57B1/6J mouse brain at 16 mg/kg, ip by LC-MS; format: functional, organism-based; set-up: dose 16 mg/kg
Outline: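 Mice received 16 mg kg^-1 i.p. in 4:1 PEG300:Tween80 and were killed at 0.5, 1, 2, 4, 8 and 24 h. Brain lipids, including N-acylethanolamines, MAGs, free fatty acids and arachidonic acid, were measured by LC-MS.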

Mus musculus [3] = assay: Inhibition of FAAH in C57B1/6J mouse brain membrane at 16 mg/kg, ip after 4 hrs by competitive activity-based protein profiling method relative to control; format: functional; set-up: scale not given: the % may be the effect or the level left; conditions: route intraperitoneal
Outline: (§1)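 Male C57Bl/6J mice (6-8 weeks, 20-26 g) given inhibitor i.p. in 4:1 v/v PEG300:Tween80 at 4 ul g^-1 (4-40 mg kg^-1); vehicle controls. Brain membrane proteomes (1 mg ml^-1 in PBS) labelled with FP-rhodamine (2 μM) for 30 min at room temperature. Readout by SDS-PAGE and in-gel fluorescence scanning, compared with vehicle.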

Mus musculus [4] = assay: Inhibition of PREPL in C57B1/6J mouse brain membrane at 16 mg/kg, ip after 4 hrs by competitive activity-based protein profiling-MudPIT method; format: functional, organism-based; set-up: dose 16 mg/kg
Outline: (§2)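 After i.p. dosing in 4:1 PEG300:Tween80, male C57Bl/6J mice were killed at 4 h. Brain membrane proteomes from treated and vehicle mice were labelled with FP-biotin. Labelled proteins were enriched on avidin, digested on-bead with trypsin and analysed by multidimensional LC-MS. Proteins were identified by SEQUEST, and dosed samples were compared with vehicle.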

[5] = target: T1, Cytosolic phospholipase A2 (Homo sapiens) (UniProt P47712); assay: Inhibition of recombinant cPLA2 4a expressed in HEK293 cells assessed as hydrolysis of PAPC to arachidonic acid at 20 uM TLC assay; format: cell-based
T1 sequence (whole entry): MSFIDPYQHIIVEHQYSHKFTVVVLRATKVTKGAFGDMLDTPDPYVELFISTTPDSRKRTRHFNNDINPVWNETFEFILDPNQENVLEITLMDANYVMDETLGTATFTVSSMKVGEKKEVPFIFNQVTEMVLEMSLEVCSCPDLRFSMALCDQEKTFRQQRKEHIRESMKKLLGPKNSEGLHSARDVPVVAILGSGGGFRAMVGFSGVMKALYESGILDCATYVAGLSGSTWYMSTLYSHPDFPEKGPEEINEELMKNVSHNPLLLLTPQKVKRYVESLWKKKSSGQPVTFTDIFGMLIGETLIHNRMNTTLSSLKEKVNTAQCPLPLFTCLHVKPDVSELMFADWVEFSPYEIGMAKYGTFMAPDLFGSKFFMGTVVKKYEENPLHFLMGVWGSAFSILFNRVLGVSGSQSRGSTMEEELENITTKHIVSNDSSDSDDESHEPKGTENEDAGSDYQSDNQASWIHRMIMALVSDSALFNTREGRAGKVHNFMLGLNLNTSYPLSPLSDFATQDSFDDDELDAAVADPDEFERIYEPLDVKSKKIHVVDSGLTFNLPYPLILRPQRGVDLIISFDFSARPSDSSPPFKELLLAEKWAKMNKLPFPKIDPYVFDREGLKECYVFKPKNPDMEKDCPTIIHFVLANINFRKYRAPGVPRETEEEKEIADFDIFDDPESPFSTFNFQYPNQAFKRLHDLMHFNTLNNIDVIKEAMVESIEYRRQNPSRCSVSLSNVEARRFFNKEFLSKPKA

Mus musculus [6] = assay: Inhibition of LPL1 in C57B1/6J mouse brain membrane at 16 mg/kg, ip after 4 hrs by competitive activity-based protein profiling-MudPIT method; format: functional, organism-based; set-up: dose 16 mg/kg; outline: as §2
Mus musculus [7] = assay: Inhibition of ACOT1 in C57B1/6J mouse brain membrane at 16 mg/kg, ip after 4 hrs by competitive activity-based protein profiling-MudPIT method; format: functional, organism-based; set-up: dose 16 mg/kg
Outline: (§3)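 Mice were dosed 16 mg kg^-1 i.p. or vehicle and killed at 4 h. Brain membrane proteomes were labelled with FP-biotin, avidin-enriched, trypsin-digested on bead, analysed by multidimensional LC-MS and identified by SEQUEST.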

Mus musculus [8] = assay: Inhibition of NTE-like in C57B1/6J mouse brain membrane at 16 mg/kg, ip after 4 hrs by competitive activity-based protein profiling-MudPIT method; format: functional, organism-based; set-up: dose 16 mg/kg; outline: as §2
Mus musculus [9] = assay: Inhibition of FAAH in C57B1/6J mouse brain membrane at 4 mg/kg, ip after 4 hrs by competitive activity-based protein profiling method relative to control; format: functional; conditions: route intraperitoneal; outline: as §1
Mus musculus [10] = assay: Inhibition of MAGL in intraperitoneally dosed C57B1/6J mouse brain membrane assessed as increase in 2-AG level after 4 hrs relative to control; format: functional, organism-based
Outline: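 Male C57Bl/6J mice dosed i.p. in 4:1 v/v PEG300:Tween80, with vehicle controls; killed at set times (0.5-24 h, or 4 h). Brain membrane 2-AG hydrolysis measured by LC-MS substrate assay, and brain 2-AG measured by lipid LC-MS, relative to vehicle.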

Mus musculus [11] = assay: Antinociceptive activity against formalin-induced pain in C57B1/6J mouse assessed as paw lifting or licking during late phase (20-40 mins) at 40 m/kg, po administered 2 hrs before formalin challenge pretreated with rimonabant; format: functional, organism-based
Mus musculus [12] = assay: Change in arachidonic acid levels in intraperitoneally dosed C57B1/6J mouse brain by LC-MS; format: functional, organism-based
Outline: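 Male C57Bl/6J mice given 4, 8, 16 or 40 mg kg^-1 i.p. in 4:1 PEG300:Tween80 at 4 μl g^-1, or vehicle, and killed after 4 h. Whole-brain lipids were quantified by LC-MS.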

Mus musculus [13] = assay: Inhibition of FAAH in C57B1/6J mouse brain membrane assessed as elevated level of anandamide at 10 mg/kg, ip by competitive activity-based protein profiling method; format: functional, organism-based; set-up: dose 10 mg/kg
Mus musculus [14] = assay: Inhibition of CES31 in C57B1/6J mouse brain membrane at 16 mg/kg, ip after 4 hrs by competitive activity-based protein profiling-MudPIT method; format: functional, organism-based; set-up: dose 16 mg/kg; outline: as §3
Mus musculus [15] = assay: Inhibition of AARE in C57B1/6J mouse brain membrane at 16 mg/kg, ip after 4 hrs by competitive activity-based protein profiling-MudPIT method; format: functional, organism-based; set-up: dose 16 mg/kg; outline: as §3
Mus musculus [16] = assay: Inhibition of FAAH in intraperitoneally dosed C57B1/6J mouse brain membrane after 4 hrs by competitive activity-based protein profiling method; format: functional, organism-based; outline: as §1
Mus musculus [17] = assay: Inhibition of CG167 in C57B1/6J mouse brain membrane at 16 mg/kg, ip after 4 hrs by competitive activity-based protein profiling-MudPIT method; format: functional, organism-based; set-up: dose 16 mg/kg; outline: as §3
Mus musculus [18] = assay: Inhibition of PLA2G7 in C57B1/6J mouse brain membrane at 16 mg/kg, ip after 4 hrs by competitive activity-based protein profiling-MudPIT method; format: functional, organism-based; set-up: dose 16 mg/kg; outline: as §2

Structure (SMILES): O=C(Oc1ccc([N+](=O)[O-])cc1)N1CCC(C(O)(c2ccc3c(c2)OCO3)c2ccc3c(c2)OCO3)CC1
- Activity (Mus musculus [1]): Active
- Activity (Mus musculus [2]): Active
- Activity (Mus musculus [3]): 35%
- inhibition (Mus musculus [4]): inactive
- inhibition [5]: inactive
- inhibition (Mus musculus [6]): inactive
- inhibition (Mus musculus [7]): inactive
- inhibition (Mus musculus [8]): inactive
- inhibition in vivo at 4 mg/kg (Mus musculus [9]): < 20%
- inhibition (Mus musculus [10]): Dose-dependent effect
- Activity (Mus musculus [11]): inactive
- Activity (Mus musculus [12]): inactive
- inhibition (Mus musculus [13]): Active
- inhibition (Mus musculus [14]): inactive
- inhibition (Mus musculus [15]): inactive
- inhibition (Mus musculus [16]): Dose-dependent effect
- inhibition (Mus musculus [17]): inactive
- inhibition (Mus musculus [18]): inactive
